Results collected from several papers.
Compare with care: the assays were run in different laboratories. ≈ marks a conversion by molar mass, not a printed value.
Organism: Candida albicans

Compound | observed | technique | strain | concentration | time | measurement | result
COc1cc(C=NNC(=O)CSc2nc3c(C)cccc3c(=O)n2-c2ccccc2)ccc1OS(C)(=O)=O | microbial growth | well diffusion |  | 20 µg/mL |  | inhibition zone | 3 mm
OC(Cn1cncn1)(Cn1cncn1)c1ccc(F)cc1F | microbial growth |  |  |  |  | IC50 | 1 µg/mL (≈ 3.27 µM)
CCS(=O)(=O)Oc1cc(C=NNC(=O)CSc2nc3c(C)cccc3c(=O)n2-c2ccccc2)ccc1OC | microbial growth | well diffusion |  | 20 µg/mL |  | inhibition zone | 4 mm
C#CCOC(=O)ON=C1C=CC(=C(C#N)c2ccccc2)C=C1 | microbial killing | broth dilution | ATCC10231 |  | 48 h | MFC | 8 µg/mL (≈ 26.3 µM)
CC(=O)N1CCN(c2ccc(OCC3COC(Cn4ccnc4)(c4ccc(Cl)cc4Cl)O3)cc2)CC1 (stereo not shown) | microbial growth | well diffusion | MTCC227 | 1000 µg/mL | 18 h | inhibition zone | 24 mm
Nc1ccc(S(=O)(=O)Nc2ncccn2)cc1 | microbial growth | well diffusion |  | 20 µg/mL |  | inhibition zone | 3 mm
Nc1nn2c(-c3ccc(Cl)cc3Cl)cc(-c3ccc(OCc4ccccc4)cc3)nc2c1N=Nc1ccc(F)cc1 | microbial killing | broth dilution | ATCC10231 |  |  | MFC | 125 µg/mL (≈ 214 µM)
OC(Cn1cncn1)(Cn1cncn1)c1ccc(F)cc1F | microbial growth | broth dilution | CGMCC2 |  | 48 h | MIC | 4 µM (≈ 1.23 µg/mL)
Cc1ccc(N=Nc2c(N)nn3c(-c4ccco4)cc(-c4ccc(OCc5ccccc5)cc4)nc23)cc1 | microbial killing | broth dilution | ATCC10231 |  |  | MFC | 125 µg/mL (≈ 250 µM)
CCCS(=O)(=O)Oc1cc(C=NNC(=O)CSc2nc3c(C)cccc3c(=O)n2-c2ccccc2)ccc1OC | microbial growth | well diffusion |  | 20 µg/mL |  | inhibition zone | 2 mm
CC(=O)ON=C1C=CC(=C(C#N)c2ccccc2)C=C1 | microbial killing | broth dilution | ATCC10231 |  | 48 h | MFC | 4 µg/mL (≈ 15.1 µM)
CC(=O)N1CCN(c2ccc(OCC3COC(Cn4ccnc4)(c4ccc(Cl)cc4Cl)O3)cc2)CC1 (stereo not shown) | microbial growth | broth dilution | 17546 |  | 48 h | MIC | 1 µM (≈ 0.531 µg/mL)
CCCCCCCCCCCC(=O)ON=C1C=CC(=C(C#N)c2ccccc2)C=C1 | microbial killing | broth dilution | ATCC10231 |  | 48 h | MFC | 512 µg/mL (≈ 1270 µM)
COc1ccc(N=Nc2c(N)nn3c(-c4ccc(Cl)cc4Cl)cc(-c4ccc(OCc5ccccc5)cc4)nc23)cc1 | microbial killing | broth dilution | ATCC10231 |  |  | MFC | 250 µg/mL (≈ 420 µM)
CCS(=O)(=O)Oc1ccc(C=NNC(=O)CSc2nc3ccc(Cl)cc3c(=O)n2-c2ccccc2)cc1OC | microbial growth | well diffusion |  | 20 µg/mL |  | inhibition zone | 2 mm
Nc1nn2c(-c3ccco3)cc(-c3ccc(OCc4ccccc4)cc3)nc2c1N=Nc1ccc(F)cc1 | microbial killing | broth dilution | ATCC10231 |  |  | MFC | 500 µg/mL (≈ 991 µM)
CCS(=O)(=O)Oc1ccc(C=NNC(=O)CSc2nc3c(C)cccc3c(=O)n2-c2ccccc2)cc1 | microbial growth | well diffusion |  | 20 µg/mL |  | inhibition zone | 3 mm
Cc1ccc(N=Nc2c(N)nn3c(-c4ccc(Cl)cc4Cl)cc(-c4ccc(OCc5ccccc5)cc4)nc23)cc1 | microbial killing | broth dilution | ATCC10231 |  |  | MFC | 62.5 µg/mL (≈ 108 µM)
C[C@@H]1[C@H](O)[C@@H](C)/C=C/C=C/C=C/C=C/C=C/C=C/C=C/[C@H](O[C@@H]2O[C@H](C)[C@@H](O)[C@H](N)[C@@H]2O)C[C@@H]2O[C@](O)(C[C@@H](O)C[C@@H](O)[C@H](O)CC[C@@H](O)C[C@@H](O)CC(=O)O[C@H]1C)C[C@H](O)[C@H]2C(=O)O | microbial growth | broth dilution | SP3876 |  | 48 h | MIC | < 0.25 µM
